Source: ChEMBL document CHEMBL1128228, “2,3-Dihydro-1-benzofuran-5-ols as analogues of alpha-tocopherol that inhibit in vitro and ex vivo lipid autoxidation and protect mice against central nervous system trauma” (J Med Chem, 1995)
Active and inactive are the calls of the source. The calls are words filed in the database; no cut-off is given here.

Assays:
Mus musculus [1] = assay: Mouse brain drug concentration after 1 hr of 20 umol/kg subcutaneous administration; assay type: functional, organism-based
Outline: (§1)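 Mouse brain homogenates taken 1 h after 20 μmol/kg sc were diluted in methanol containing 2% ascorbic acid and centrifuged. Supernatant was run on a C8 column with isocratic 0.1 M phosphate/50–75% methanol. Detection was electrochemical at 0.6 V. Results are nmol/g, mean ± SD, five mice per group.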

Mus musculus [2] = assay: Ex vivo inhibition of mouse brain lipid autoxidation after 1 hr by 20 umol/kg subcutaneous administration; assay type: functional; settings: sc
Outline: (§2)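 Male CD1 mice (30 g, five per group) were given 20 μmol/kg sc or saline and killed 1 h later. Brains were frozen in liquid N2, stored at -80 °C, then homogenized 1/19 w/v in ice-cold water. Homogenate (10 mg tissue) was incubated in 20 mM KH2PO4 pH 7.3 with 0.14 M KCl (final) at 37 °C for 30 min. Unincubated samples gave basal TBARS.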

Rattus norvegicus [3] = species on record: Rattus norvegicus; assay: In vitro inhibition of lipid autoxidation (TBARS formation) of rat brain homogenate; assay type: functional
Outline: (§3)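 Rat brain homogenate was incubated at 37 °C for 30 min, and TBARS formation was measured. The value is the concentration giving 50% inhibition, as mean ± SD with the number of experiments given.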

[4] = Superoxyl radical (O2) scavenging reaction rate constant in competition with nitro-blue tetrazolium of superoxyl radicals formed by xanthine oxidase in the presence of xanthine; assay type: functional
Mus musculus [5] = species on record: Mus musculus; assay: Percentage number of paraparetic mice 1 hr after concussive head injury; assay type: functional
Outline: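 Mice were dosed 12 mg/kg sc 30 min before concussive head injury, a blow of measured severity. At 1 h a blinded string test counted mice unable to raise their hind limbs onto a horizontal string as paraparetic. Groups had 20–25 mice and were compared with saline by χ-square.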

Mus musculus [6] = assay: Ex vivo inhibition of mouse brain lipid autoxidation after 1 hr by 1 umol/kg subcutaneous administration; assay type: functional; settings: sc
Mus musculus [7] = assay: Ex vivo inhibition of mouse brain lipid autoxidation after 1 hr by 20 umol/kg subcutaneous administration; no inhibition; assay type: functional, organism-based; outline: as §2
Mus musculus [8] = assay: […] fter 1 hr by 20 umol/kg subcutaneous administration; assay type: functional, organism-based; outline: as §1
Rattus norvegicus [9] = species on record: Rattus norvegicus; assay: In vitro lipid autoxidation (TBARS formation) in rat brain homogenate; no inhibition; assay type: functional; outline: as §3
[10] = O2 scavenging reaction rate constant for competition with nitro-blue tetrazolium of superoxyl radicals formed by xanthine oxidase in the presence of xanthine;No reaction; assay type: functional

Cc1c(C)c2c(c(C)c1O)C(CN1CCN(Cc3ccccc3)CC1)C(C)(C)O2 (stereo not drawn)
Concentration (Mus musculus [1]): 1.6 nM/g
inhibition in vivo at 20 µmol/kg (Mus musculus [2]): 24%
IC50 (Rattus norvegicus [3]; Rattus norvegicus, Brain): 300 nM
Rate constant [4]: 20000 M⁻¹ s⁻¹

Cc1c(C)c2c(c(C)c1O)C(CN1CCN(CCO)CC1)C(C)(C)O2 (stereo not drawn)
Paraparetic mice (Mus musculus [5]): 40%
Concentration (Mus musculus [1]): 6.5 nM/g
inhibition in vivo at 20 µmol/kg (Mus musculus [2]): 57%
IC50 (Rattus norvegicus [3]; Rattus norvegicus, Brain): 500 nM
Rate constant [4]: 90000 M⁻¹ s⁻¹

Cc1c(C)c2c(c(C)c1O)C(CN1CCN(C)CC1)C(C)(C)O2 (stereo not drawn)
Paraparetic mice (Mus musculus [5]): 30%
Concentration (Mus musculus [1]): 7.5 nM/g
inhibition in vivo at 20 µmol/kg (Mus musculus [2]): 63%
IC50 (Rattus norvegicus [3]): 400 nM
IC50 (Rattus norvegicus [3]; Rattus norvegicus, Brain): 450 nM

COC(=O)C1c2c(C)c(O)c(C)c(C)c2OC1(C)C (stereo not drawn)
IC50 (Rattus norvegicus [3]; Rattus norvegicus, Brain): 3200 nM

Cc1c(C)c2c(c(C)c1O)C(CN1CCN(c3ncccn3)CC1)C(C)(C)O2 (stereo not drawn)
Concentration (Mus musculus [1]): 0.8 nM/g
inhibition in vivo at 20 µmol/kg (Mus musculus [2]): 29%
IC50 (Rattus norvegicus [3]; Rattus norvegicus, Brain): 400 nM

Cc1c(C)c2c(c(C)c1O)C(C(=O)N1CCN(C)CC1)C(C)(C)O2 (stereo not drawn)
IC50 (Rattus norvegicus [3]; Rattus norvegicus, Brain): 12000 nM
Rate constant [4]: 83000 M⁻¹ s⁻¹

Cc1c(C)c2c(c(C)c1O)C(CNC(C)C)C(C)(C)O2 (stereo not drawn)
inhibition in vivo at 1 µmol/kg (Mus musculus [6]): 37%
IC50 (Rattus norvegicus [3]; Rattus norvegicus, Brain): 1400 nM
Rate constant [4]: 330000 M⁻¹ s⁻¹

Cc1c(C)c2c(c(C)c1O)CC[C@@](C)(CCC[C@H](C)CCC[C@H](C)CCCC(C)C)O2 [ALPHA-TOCOPHEROL]
IC50 (Rattus norvegicus [3]; Rattus norvegicus, Brain): 14000 nM

Cc1c(C)c2c(c(C)c1O)CCC(C)(CCN(C)C)O2 (stereo not drawn)
inhibition in vivo at 20 µmol/kg (Mus musculus [2]): 16%
IC50 (Rattus norvegicus [3]; Rattus norvegicus, Brain): 700 nM
Rate constant [4]: 27000 M⁻¹ s⁻¹

Cc1c(C)c2c(c(C)c1O)C(CN1CCN(CCOCCO)CC1)C(C)(C)O2 (stereo not drawn)
Paraparetic mice (Mus musculus [5]): 60%
Concentration (Mus musculus [1]): 1.2 nM/g
inhibition (Mus musculus [7]): inactive
IC50 (Rattus norvegicus [3]; Rattus norvegicus, Brain): 1200 nM
Rate constant [4]: 85000 M⁻¹ s⁻¹

Cc1c(C)c2c(c(C)c1O)C(CO)C(C)(C)O2 (stereo not drawn)
IC50 (Rattus norvegicus [3]; Rattus norvegicus, Brain): 2600 nM
Rate constant [4]: 140000 M⁻¹ s⁻¹

Cc1c(C)c2c(c(C)c1O)C(C(=O)N1CCN(CCO)CC1)C(C)(C)O2 (stereo not drawn)
IC50 (Rattus norvegicus [3]; Rattus norvegicus, Brain): 19000 nM
Rate constant [4]: 43000 M⁻¹ s⁻¹

Cc1c(C)c2c(c(C)c1O)C(C(=O)OCCN1CCN(C)CC1)C(C)(C)O2 (stereo not drawn)
inhibition in vivo at 20 µmol/kg (Mus musculus [2]): 10%
IC50 (Rattus norvegicus [3]; Rattus norvegicus, Brain): 3900 nM

CC(=O)OCCN1CCN(CC2c3c(C)c(OC(C)=O)c(C)c(C)c3OC2(C)C)CC1 (stereo not drawn)
Concentration (Mus musculus [8]): 5.7 nM/g
inhibition in vivo at 20 µmol/kg (Mus musculus [2]): 35%
IC50 (Rattus norvegicus [9]): Not Active
Rate constant [10]: inactive

CC(=O)Oc1c(C)c(C)c2c(c1C)C(CN1CCN(C)CC1)C(C)(C)O2 (stereo not drawn)
Concentration (Mus musculus [8]): 7.2 nM/g
inhibition in vivo at 20 µmol/kg (Mus musculus [2]): 57%
IC50 (Rattus norvegicus [9]): Not Active

Cc1c(C)c2c(c(C)c1O)C(CN(C)C)C(C)(C)O2 (stereo not drawn)
inhibition (Mus musculus [7]): inactive
IC50 (Rattus norvegicus [3]; Rattus norvegicus, Brain): 700 nM
Rate constant [4]: 150000 M⁻¹ s⁻¹

Cc1c(C)c2c(c(C)c1O)CCC(C)(CC[N+](C)(C)C)O2.Cc1ccc(S(=O)(=O)[O-])cc1 (stereo not drawn)
Paraparetic mice (Mus musculus [5]): 40%
IC50 (Rattus norvegicus [3]; Rattus norvegicus, Brain): 2000 nM
Rate constant [4]: 24000 M⁻¹ s⁻¹

Cc1c(C)c2c(c(C)c1O)C(C(=O)O)C(C)(C)O2 (stereo not drawn)
IC50 (Rattus norvegicus [3]; Rattus norvegicus, Brain): 27000 nM
Rate constant [4]: 67000 M⁻¹ s⁻¹

Cc1c(C)c2c(c(C)c1O)C(C[N+](C)(C)C)C(C)(C)O2 (stereo not drawn)
IC50 (Rattus norvegicus [3]; Rattus norvegicus, Brain): 3600 nM
Rate constant [4]: 49000 M⁻¹ s⁻¹

Cc1c(C)c2c(c(C)c1O)C(CN1CCCCC1)C(C)(C)O2 (stereo not drawn)
inhibition in vivo at 1 µmol/kg (Mus musculus [6]): 50%
IC50 (Rattus norvegicus [3]; Rattus norvegicus, Brain): 400 nM
Rate constant [4]: 90000 M⁻¹ s⁻¹
